Values after ≈ are worked out from the molar mass of the structure shown.
Tests used:
Helicobacter pylori = assay: Antibacterial activity against Helicobacter pylori strain.; format: functional
Method in brief: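 H. pylori ATCC 43504 in Brucella broth (pH 7.0) with 10% FCS, starting at ~10⁶ CFU/mL. Compounds were tested as twofold serial dilutions, 0.5–256 μg/mL, made in DMSO. Cultures were incubated 72 h at 37 °C under 85% N₂/10% CO₂/5% O₂ and read by OD at 560 nm. MIC is the lowest concentration completely inhibiting growth.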

[1] = chromatographic retention
Helicobacter felis = assay: Antibacterial activity against Helicobacter felis strain in vitro.

| Structure (SMILES) | Log Ko [1] | MBC (Helicobacter pylori) [µg/mL] | MBC (Helicobacter felis) [µg/mL] |
| --- | --- | --- | --- |
| c1ccc(CSc2nc3ccccc3[nH]2)nc1 | – | 128 (≈ 530 µM) | – |
| Clc1ccnc(CSc2nc3ccccc3[nH]2)c1 | -0.08 | 64 (≈ 232 µM) | – |
| COc1c(C)cnc(CSc2nc3cc(C(C)(C)C)ccc3[nH]2)c1C | 0.86 | 8 (≈ 22.5 µM) | – |
| COc1c(C)cnc(CSc2nc3ccccc3[nH]2)c1C | 0.05 | 8 (≈ 26.7 µM) | – |
| Cc1cnc(CSc2nc3cc(C)ccc3[nH]2)c(C)c1 | 0.23 | 32 (≈ 113 µM) | – |
| CC(=O)c1ccc2[nH]c(SCc3ncc(C)cc3C)nc2c1 | -0.11 | 128 (≈ 411 µM) | – |
| Cc1ccnc(CSc2nc3ccccc3[nH]2)c1 | -0.21 | 128 (≈ 501 µM) | – |
| Cc1cnc(CSc2nc3cc(Cl)ccc3[nH]2)c(C)c1 | 0.45 | 8 (≈ 26.3 µM) | – |
| COc1ccc2[nH]c(SCc3cc(SC)ccn3)nc2c1 | -0.16 | 256 (≈ 806 µM) | – |
| Cc1c(OCc2ccccc2)ccnc1CSc1nc2ccccc2[nH]1 | 0.67 | 8 (≈ 22.1 µM) | – |
| COc1ccnc(CSc2nc3ccccc3[nH]2)c1 | -0.3 | 64 (≈ 236 µM) | – |
| CC(=O)c1ccc2[nH]c(SCc3cc(C(C)(C)C)ccn3)nc2c1 | 0.18 | 64 (≈ 189 µM) | – |
| c1ccc2[nH]c(SCc3cc(OCC4CC4)ccn3)nc2c1 | 0.13 | 32 (≈ 103 µM) | – |
| CC1(C)S[C@@H]2[C@H](NC(=O)[C@H](N)c3ccc(O)cc3)C(=O)N2[C@H]1C(=O)O [AMOXICILLIN] | – | 0.05 (≈ 0.137 µM) | 0.05 (≈ 0.137 µM) |

More lines, main results first:

| Log Ko [1] | Structure (SMILES) | MBC (Helicobacter pylori) [µg/mL] | MBC (Helicobacter felis) [µg/mL] |
| --- | --- | --- | --- |
| 0.26 | C=CCOc1ccnc(CSc2nc3ccccc3[nH]2)c1C | 1 (≈ 3.21 µM) | – |
| 0.75 | Cc1c(OCC(C)C)ccnc1CSc1nc2ccccc2[nH]1 | 1 (≈ 3.05 µM) | – |
| 0.44 | COc1ccnc(CSc2nc3cc(F)ccc3[nH]2)c1OC | 4 (≈ 12.5 µM) | – |
| -0.66 | COc1ccnc(CSc2nc3cc(CO)ccc3[nH]2)c1C | 128 (≈ 406 µM) | – |
| -0.01 | C#CCOc1ccnc(CSc2nc3ccccc3[nH]2)c1C | 2 (≈ 6.46 µM) | – |
| -0.17 | COCCOc1ccnc(CSc2nc3ccccc3[nH]2)c1C | 2 (≈ 6.07 µM) | – |
| 0.19 | CCOc1ccnc(CSc2nc3ccccc3[nH]2)c1C | 2 (≈ 6.68 µM) | – |
| -0.08 | COc1ccnc(CSc2nc3ccccc3[nH]2)c1C | 32 (≈ 112 µM) | – |
| 0.07 | COCCCOc1ccnc(CSc2nc3ccccc3[nH]2)c1C | 2 (≈ 5.82 µM) | – |
| 0.46 | Cc1c(OCC2CC2)ccnc1CSc1nc2ccccc2[nH]1 | 1 (≈ 3.07 µM) | 0.5 (≈ 1.54 µM) |
| 0.28 | Cc1c(OCC(F)(F)F)ccnc1CSc1nc2ccccc2[nH]1 [LANSOPRAZOLE SULFIDE] | 4 (≈ 11.3 µM) | – |
| 0 | COc1ccc2[nH]c(SCc3ncc(C)c(OC)c3C)nc2c1 [UFIPRAZOLE] | 32 (≈ 97.1 µM) | – |

Reference: ChEMBL document CHEMBL1131226, “Structure-activity relationship of 2-[[(2-pyridyl)methyl]thio]-1H- benzimidazoles as anti Helicobacter pylori agents in vitro and evaluation of their in vivo efficacy” (J Med Chem, 1998)
